pIC50: −log10 of the molar value. The source made the active and inactive calls. No cut-off for these calls is given here.

In the first experiment the target is T1, Beta-adrenergic receptor kinase 1 (Homo sapiens) (UniProt P25098).
T1 sequence (whole entry): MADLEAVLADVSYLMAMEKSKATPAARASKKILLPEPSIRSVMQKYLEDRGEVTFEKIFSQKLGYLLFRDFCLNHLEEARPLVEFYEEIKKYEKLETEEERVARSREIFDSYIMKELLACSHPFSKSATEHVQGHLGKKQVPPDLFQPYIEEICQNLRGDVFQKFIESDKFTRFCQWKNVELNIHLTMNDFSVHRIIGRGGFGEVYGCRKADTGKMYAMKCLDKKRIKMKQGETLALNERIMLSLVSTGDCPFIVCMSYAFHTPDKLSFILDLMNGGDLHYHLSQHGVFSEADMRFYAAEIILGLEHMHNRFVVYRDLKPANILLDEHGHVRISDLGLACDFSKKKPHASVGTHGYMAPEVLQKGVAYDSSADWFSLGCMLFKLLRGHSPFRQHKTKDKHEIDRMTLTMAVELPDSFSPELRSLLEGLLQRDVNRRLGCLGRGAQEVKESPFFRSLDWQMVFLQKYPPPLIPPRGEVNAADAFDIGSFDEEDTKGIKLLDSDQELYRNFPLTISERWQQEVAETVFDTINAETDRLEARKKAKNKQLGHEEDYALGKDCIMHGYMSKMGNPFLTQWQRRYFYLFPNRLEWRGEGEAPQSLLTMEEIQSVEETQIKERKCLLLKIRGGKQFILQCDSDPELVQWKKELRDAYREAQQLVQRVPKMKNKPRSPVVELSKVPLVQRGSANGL
Briefly: Inhibition of Beta-adrenergic receptor kinase 1 at 1 mM (Inactive). In outline:
(§1)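 Radiometric assay of βARK1 phosphorylating the intracellular C-terminal domain of human β2-adrenergic receptor (6.7 μM) with 10 mM [γ-32P]ATP (18.5 kBq). Stopped on ice water, then gel electrophoresis and imaging-plate readout of radioactivity. Inhibition % taken against control and background.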
A word on the inhibition: it is the change of the read-out against control, counted positive when it falls. On to `CC(C)Sc1nc2sccn2c1/C=N/OCc1c(Cl)cccc1Cl`, for which the inhibition result is “inactive”. Still for that read-out and setting: the value for `C/C(CCS(=O)(=O)c1ccccc1)=N\OC/C=C/Cl` was “inactive”.

Take `O=[N+]([O-])c1ccccc1/N=C/c1ccc2c(c1)OCO2`: the inhibition result is “inactive”. For `O=C(Nc1ccc(F)c([N+](=O)[O-])c1)Nc1cccc2c(O)cccc12`, the inhibition entry was “inactive”.

As for `CCCCCCCCCCCCCCCCN(C)c1ccc(S(C)(=O)=O)cc1N`, the inhibition result was “inactive”. For the compound `Cc1csc(-c2nc(-c3ccc(Cl)cc3)no2)c1Cl`, the inhibition result was “inactive”. Turning to `Clc1ccc(-c2csc(Nc3ccccc3)n2)cc1`, the inhibition entry was “inactive”. Turning to `COc1ccc(/C=N/c2ccc(O)cc2)cc1`, the inhibition result is “inactive”.

The next experiment has as its target T2, Beta-adrenergic receptor kinase 1 (Homo sapiens, UniProt P25098).
T2 sequence (P25098 whole entry): T1 sequence (whole entry)
The experiment is described as follows: Inhibition of Beta-adrenergic receptor kinase 1. In outline:
as §1
What is called pIC50 is the negative decadic logarithm of the IC50, by convention in mol/L. A high value points to a low IC50. `COC(=O)c1ccc(/C=C/c2ccc([N+](=O)[O-])o2)o1` had a negative logarithm of the IC50 (pIC50) of 3.90. The same measure, in the same setting: the value for `CCC(=O)n1nc2c(c1C(C)(C)C)C(=O)c1ccccc1-2` was 3.25.

In a further experiment the target is cAMP-dependent protein kinase (PKA) (Homo sapiens) (UniProt P22694+P17612+P22612). The experiment is described as follows: Inhibition of Protein kinase A (PKA) at 1 mM. The format is functional. In outline:
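Colorimetric kit assay of PKA (final 87 units/μL) with dye-linked kemptide substrate (LRRASLG). Incubated 30 min at 30 °C. Phosphorylated substrate captured on affinity membrane, eluted, read at OD 570 nm. PKI5-24 was the positive control.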
As for `COC(=O)c1ccc(/C=C/c2ccc([N+](=O)[O-])o2)o1`, the inhibition came out at 1.8%. Same read-out and setting: the value for `CCC(=O)n1nc2c(c1C(C)(C)C)C(=O)c1ccccc1-2` was -2.2%.

A further experiment addresses T1, Beta-adrenergic receptor kinase 1 (Homo sapiens). Briefly: Inhibition of Beta-adrenergic receptor kinase 1 at 1 mM. Put shortly:
as §1
As for `COC(=O)c1ccc(/C=C/c2ccc([N+](=O)[O-])o2)o1`, the inhibition worked out at 88.4%.

For the compound `COC(=O)c1sccc1Oc1ccc(C(F)(F)F)cc1NC=C(C#N)C#N`, the inhibition worked out at 28.8%. `CC(=O)CC(=O)Nc1cc(C(C)(C)C)sc1C(N)=O`: the inhibition worked out at 37.3%. Turning to `O=C(NCc1ccco1)c1ccc([N+](=O)[O-])o1`, the inhibition stood at 37.7%. Regarding `Oc1nnc(Cc2ccc(-c3ccccc3Cl)o2)c2ccccc12`, the inhibition was determined as 67.3%. The same measure, in the same setting: the result for `CC(C)COC(=O)CSc1nc2c(c(=O)[nH]c(=O)n2C)n1C` reads 0%.

Take `O=C1C(O)=C(O)O[C@@H]1C1COC2(CCCCC2)O1` (stereo not given in full): the inhibition was 0%.

Take `CCC(=O)n1nc2c(c1C(C)(C)C)C(=O)c1ccccc1-2`: the inhibition was found to be 52.7%. On the same count and under the same terms, the result for `O=C1C(O)=C(O)O[C@H]1C1COC2(CCCCC2)O1` (stereo not given in full) reads 20.4%; that for `NC(=O)c1ncn([C@@H]2O[C@@H](CO)[C@H](O)[C@@H]2O)n1`, 0%. Regarding `Nc1nc(O)c2ncn([C@H]3O[C@@H]4COP(=O)(O)O[C@H]4[C@H]3O)c2n1`, the inhibition is 24.2%. The same measure, in the same setting: the value for `Cc1ccc(Cl)cc1NCN1C(=O)CNC1=S` was 26.5%; that for `CCOC(=O)c1cnc2c(C(F)(F)F)cccc2c1O` was 20.1%.
